In ChEMBL document CHEMBL4699639, “Discovery of Novel 2-Aniline-1,4-naphthoquinones as Potential New Drug Treatment for Leber's Hereditary Optic Neuropathy (LHON)” (J Med Chem, 2020):
Calls of active or inactive are those of the source. The rule behind the calls is not given here.

Experiments:
[1] = test system: SH-SY5Y; experiment: Cytotoxicity against human SH-SY5Y cells assessed as reduction in cell viability by WST-1 assay; format: cell-based
[2] = target: NAD(P)H dehydrogenase [quinone] 1 (Homo sapiens) (UniProt P15559); experiment: Substrate activity at NQO1 in human HepG2 cells assessed as reduction in cell viability in presence of NQO1 inhibitor dicoumarol by WST-1 assay; format: cell-based
Sequence of NAD(P)H dehydrogenase [quinone] 1 (Homo sapiens) (P15559 whole entry): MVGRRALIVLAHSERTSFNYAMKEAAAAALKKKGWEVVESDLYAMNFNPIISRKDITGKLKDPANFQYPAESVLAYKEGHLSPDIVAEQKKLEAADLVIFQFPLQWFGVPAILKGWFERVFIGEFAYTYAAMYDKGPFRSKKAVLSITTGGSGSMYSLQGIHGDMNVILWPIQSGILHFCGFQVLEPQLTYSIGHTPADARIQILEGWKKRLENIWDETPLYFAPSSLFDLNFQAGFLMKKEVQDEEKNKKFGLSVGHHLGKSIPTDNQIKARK

[3] = test system: HepG2; experiment: Cytotoxicity against human HepG2 cells assessed as reduction in cell viability incubated for 24 hrs by Celltiter-blue assay; format: cell-based; details: HepG2, 24 h
[4] = Suppression of rotenone-induced ATP depletion in human HepG2 cells incubated for 2 hrs by Celltiter-Glo assay; format: functional, cell-based; details: HepG2, 2 h
Procedure, shortened: (§1)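 HepG2 cells seeded 10×10^3 per well in 1 g/L glucose, 2% FBS medium the day before. Switched to glucose- and FBS-free medium containing 10 µM rotenone, with compound added at the same time, 2 h at 37 °C. ATP read by CellTiter-Glo luminescence, normalized to DMSO cells without rotenone. Mean ± SEM of ≥3 independent runs. Complex III inhibitors, where used, at 50 nM.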

[5] = Suppression of rotenone-induced ATP depletion in human HepG2 cells assessed as rescue of ATP level incubated for 2 hrs by Celltiter-Glo assay relative to control; format: functional; parameters: concentration or dose not given beside the values; procedure, shortened: as §1
[6] = test system: SH-SY5Y; experiment: Cytotoxicity against human SH-SY5Y cells assessed as reduction in cell viability incubated for 24 hrs by Celltiter-blue assay; format: cell-based
[7] = test system: SH-SY5Y; experiment: Cytotoxicity against human SH-SY5Y cells assessed as reduction in cell viability at 25 uM incubated for 24 hrs by Celltiter-blue assay; format: cell-based
Procedure, shortened: (§2)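 HepG2 or SH-SY5Y seeded 10×10^3 per well the day before in 1 g/L glucose medium with 2% FBS. Medium replaced with fresh 2% FBS, 1 g/L glucose medium containing compound (25 µM) for 24 h at 37 °C. CellTiter-Blue added for 4 h, fluorescence read at 560/590 nm. Viability given as % of vehicle/untreated cells. Mean ± SEM of ≥3 independent runs.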

[8] = test system: HepG2; experiment: Suppression of rotenone-induced ATP depletion in human HepG2 cells assessed as rescue of ATP level at 5 uM incubated for 2 hrs in presence of NQO1 irreversible inhibitor ES936 by Celltiter-Glo assay; format: functional, cell-based
[9] = target: NAD(P)H dehydrogenase [quinone] 1 (Homo sapiens) (UniProt P15559); experiment: Substrate activity at NQO1 in human HepG2 cells assessed as reduction in cell viability by WST-1 assay; format: cell-based
[10] = test system: HepG2; experiment: Suppression of rotenone-induced ATP depletion in human HepG2 cells assessed as rescue of ATP level at 5 uM incubated for 2 hrs in presence of complex III inhibitor antimycin by Celltiter-Glo assay; format: functional, cell-based; procedure, shortened: as §1
[11] = test system: HepG2; experiment: Suppression of rotenone-induced ATP depletion in human HepG2 cells assessed as rescue of ATP level at 5 uM incubated for 2 hrs in presence of complex III inhibitor myxothiazol by Celltiter-Glo assay; format: functional, cell-based; procedure, shortened: as §1
[12] = Cytotoxicity against human HepG2 cells assessed as cell viability at 25 uM incubated for 24 hrs by Celltiter-blue assay relative to control; format: cell-based; details: read-out: Activity; procedure, shortened: as §2
[13] = test system: HepG2; experiment: Suppression of rotenone-induced ATP depletion in human HepG2 cells assessed as increase in rescue of ATP level at 0.1 to 1 uM incubated for 2 hrs by Celltiter-Glo assay; format: functional, cell-based; details: dose microM 0.1-1, time 2.0 hrs; procedure, shortened: as §1
[14] = test system: HepG2; experiment: Suppression of rotenone-induced ATP depletion in human HepG2 cells assessed as rescue of ATP level at 5 uM incubated for 2 hrs in presence of NQO1 inhibitor dicoumarol by Celltiter-Glo assay; format: functional, cell-based
[15] = test system: HepG2; experiment: Suppression of rotenone-induced ATP depletion in human HepG2 cells assessed as increase in rescue of ATP level at 1 uM incubated for 2 hrs by Celltiter-Glo assay; format: functional, cell-based; procedure, shortened: as §1
[16] = Cytotoxicity against […] assessed as reduction in cell viability by WST-1 assay; format: cell-based; details: r28
[17] = (§3) Suppression of rotenone-induced ATP depletion in human HepG2 cells assessed as rescue of ATP level at 5 uM incubated for 2 hrs by Celltiter-Glo assay relative to control; format: functional; procedure, shortened: as §1
[18] = test system: HepG2; experiment: Cytotoxicity against human HepG2 cells assessed as cell reduction in cell viability at 25 uM incubated for 24 hrs by Celltiter-blue assay; format: cell-based; details: hepg2, 24 h; procedure, shortened: as §2
[19] = target: NAD(P)H dehydrogenase [quinone] 1 (Homo sapiens) (UniProt P15559); experiment: Substrate activity at recombinant NQO1 (unknown origin) assessed as reduction in NADH level at 20 uM measured for 6 mins by microplate reader analysis
[20] = test system: HepG2; experiment: as §3; format: functional; procedure, shortened: as §1

In the case of CC1=C(Nc2ccc(F)c(C(F)(F)F)c2)C(=O)c2ccccc2C1=O, the Activity [1] is reported as “Non-Toxic”, the Activity [2] is reported as “inactive” and the IC50 [3] is reported as > 100 µM. The EC50 [4] was 0.91 µM, the Activity [5] was 52.6% and the IC50 [6] was > 100 µM. For the same compound, the Activity [7] was “Non-Toxic”, the Activity [8] was “inactive” and the Activity [9] was “Active”. The Activity [10] was “inactive”, the Activity [11] was “inactive” and the viability at 24 h, 25 µM [12] was 101%. The Activity [13] was “Active”, the Activity [14] was “inactive” and the Activity [15] was “Active”. The Activity [16] was “Non-Toxic”.

In the case of CSC1=C(Nc2cc(C(F)(F)F)ccc2F)C(=O)c2ccccc2C1=O, the Activity [7] is reported as “Non-Toxic” and the Activity [15] is reported as “Active”.

In the case of O=C1C(Cl)=C(NCCc2cccc(C(F)(F)F)c2)C(=O)c2ccccc21, the Activity [15] is reported as “Active”.

For COC1=C(Nc2cccc(C(F)(F)F)c2)C(=O)c2ccccc2C1=O, the Activity [1] was “Non-Toxic”, the Activity [2] was “inactive” and the Activity [7] was “Non-Toxic”. The Activity [9] was “Active”, the Activity [15] was “Active” and the Activity [17] was 70%. The Activity [16] was “Non-Toxic”.

For CCCCNC1=C(Cl)C(=O)c2ccccc2C1=O, the Activity [7] was “Toxic” and the Activity [17] was 70%.

For O=C1C(Cl)=C(NCc2ccccc2)C(=O)c2ccccc21, the Activity [7] was “Toxic”, the Activity [15] was “Active” and the Activity [17] was 70%.

With O=C1C(Nc2cccc(C(F)(F)F)c2)=C(SC(F)(F)F)C(=O)c2ccccc21 the Activity [7] was “Toxic”, the Activity [18] was “Toxic” and the Activity [15] was “Active”.

With COC1=C(Nc2ccc(F)c(C(F)(F)F)c2)C(=O)c2ccccc2C1=O the Activity [1] was “Non-Toxic”, the Activity [2] was “inactive” and the IC50 [3] was > 100 µM. For the same compound, the EC50 [4] was 0.46 µM, the Activity [5] was 58.6% and the IC50 [6] was > 100 µM. The Activity [7] was “Non-Toxic”, the Activity [8] was “inactive” and the Activity [9] was “Active”. The Activity [10] was “inactive”, the Activity [11] was “inactive” and the viability at 24 h, 25 µM [12] was 96.5%. The Activity [13] was “Active”, the Activity [19] was “Active” and the Activity [14] was “inactive”. For the same compound, the Activity [15] was “Active” and the Activity [16] was “Non-Toxic”.

For O=C1C(Cl)=C(Nc2ccc(Nc3ccccc3)cc2)C(=O)c2ccccc21, the Activity [7] was “Toxic” and the Activity [18] was “Toxic”.

With O=C1C(Cl)=C(NCCc2ccccc2)C(=O)c2ccccc21 the Activity [15] was “Active”.

In the case of O=C1C=C(NCc2ccccc2)C(=O)c2ccccc21, the Activity [7] is reported as “Toxic” and the Activity [15] is reported as “Active”.

For CC1=C(Sc2ccccc2)C(=O)c2ccccc2C1=O, the Activity [7] was “Toxic” and the Activity [17] was 70%.

For COC1=C(Nc2ccccc2)C(=O)c2ccccc2C1=O, the Activity [7] was “Non-Toxic” and the Activity [15] was “inactive”.

In the case of O=C1C(Cl)=C(Nc2cccc(O)c2)C(=O)c2ccccc21, the Activity [1] is reported as “Non-Toxic”, the Activity [2] is reported as “inactive” and the Activity [9] is reported as “Active”. For the same compound, the Activity [16] was “Non-Toxic”.

For CCSC1=C(Nc2cccc(C(F)(F)F)c2)C(=O)c2ccccc2C1=O, the Activity [1] was “Non-Toxic”, the Activity [2] was “inactive” and the Activity [7] was “Toxic”. The Activity [18] was “Toxic”, the Activity [9] was “Active” and the Activity [15] was “Active”. For the same compound, the Activity [16] was “Non-Toxic”.

O=C1C(Cl)=C(Nc2ccc(F)c(C(F)(F)F)c2)C(=O)c2ccccc21 gave an Activity [5] of 40.3% and a viability at 24 h, 25 µM [12] of 65.8%.

With CC1=C(CCCC(=O)NCCc2ccc(O)cc2)C(=O)c2ccccc2C1=O the IC50 [3] was > 100 µM, the EC50 [4] was 0.8 µM and the IC50 [6] was 76 µM. The Activity [13] was “Active” and the Activity [19] was “inactive”.

For CCNC1=C(Nc2ccccc2)C(=O)c2ccccc2C1=O, the Activity [7] was “Non-Toxic” and the Activity [15] was “Active”.

With O=C1C(Cl)=C(Nc2cccc(C(F)(F)F)c2)C(=O)c2ccccc21 the Activity [7] was “Toxic”, the Activity [18] was “Toxic” and the Activity [15] was “Active”.

With COC1=C(Nc2cc(C(F)(F)F)ccc2F)C(=O)c2ccccc2C1=O the Activity [1] was “Non-Toxic”, the Activity [2] was “inactive” and the Activity [7] was “Non-Toxic”. The Activity [9] was “Active”, the Activity [15] was “Active” and the Activity [16] was “Non-Toxic”.

In the case of O=C1C(Br)=C(NCCc2ccccn2)C(=O)c2ccccc21, the Activity [7] is reported as “Toxic”.

With O=C1C(Cl)=C(Nc2ccccc2)C(=O)c2ccccc21 the Activity [15] was “Active”.

For NC1=C(Cl)C(=O)c2ccccc2C1=O, the Activity [20] was “inactive”.

In the case of O=C1C(Nc2ccccc2)=C(Oc2ccccc2)C(=O)c2ccccc21, the Activity [15] is reported as “inactive”.

For O=C1C(Cl)=C(NCc2cccc(C(F)(F)F)c2)C(=O)c2ccccc21, the Activity [15] was “Active”.

For CC1=C(SC(C)(C)C)C(=O)c2ccccc2C1=O, the Activity [7] was “Toxic” and the Activity [17] was 70%.

For CC(C)SC1=C(Nc2cccc(C(F)(F)F)c2)C(=O)c2ccccc2C1=O, the Activity [7] was “Toxic”, the Activity [18] was “Toxic” and the Activity [15] was “Active”.

With CCOC1=C(Nc2ccccc2)C(=O)c2ccccc2C1=O the Activity [7] was “Non-Toxic” and the Activity [15] was “inactive”.

With O=C(OC1=C(c2ccccc2)C(=O)c2ccccc2C1=O)c1cccc([N+](=O)[O-])c1 the Activity [7] was “Toxic”.

With CSC1=C(Nc2cccc(C(F)(F)F)c2)C(=O)c2ccccc2C1=O the Activity [7] was “Non-Toxic”.

In the case of CNC1=C(Nc2ccc(F)c(C(F)(F)F)c2)C(=O)c2ccccc2C1=O, the Activity [5] is reported as 14.7%, the Activity [7] is reported as “Non-Toxic” and the viability at 24 h, 25 µM [12] is reported as 95.8%. The Activity [19] was “inactive”.

With O=C1C=C(Nc2ccc(F)c(C(F)(F)F)c2)C(=O)c2ccccc21 the Activity [5] was 54.5%, the Activity [7] was “Non-Toxic” and the viability at 24 h, 25 µM [12] was 35.6%.

In the case of O=C1C(Nc2ccc(F)c(C(F)(F)F)c2)=C(SC(F)(F)F)C(=O)c2ccccc21, the Activity [1] is reported as “Non-Toxic”, the Activity [2] is reported as “inactive” and the Activity [5] is reported as 58.6%. The Activity [7] was “Toxic”, the Activity [18] was “Toxic” and the Activity [9] was “Active”. For the same compound, the viability at 24 h, 25 µM [12] was 65.8%, the Activity [19] was “Active” and the Activity [15] was “Active”. The Activity [16] was “Non-Toxic”.

With CN(C)C1=C(Nc2ccccc2)C(=O)c2ccccc2C1=O the Activity [15] was “Active”.

With COC(=O)c1ccc(NC2=C(Cl)C(=O)c3ccccc3C2=O)cc1 the Activity [7] was “Toxic”, the Activity [18] was “Toxic” and the Activity [17] was 70%.

With CC(C)OC1=C(Nc2ccccc2)C(=O)c2ccccc2C1=O the Activity [15] was “inactive”.

For O=C1C(Cl)=C(NCCC(F)(F)F)C(=O)c2ccccc21, the Activity [20] was “inactive”.

With CNC1=C(Nc2ccccc2)C(=O)c2ccccc2C1=O the Activity [7] was “Non-Toxic” and the Activity [19] was “inactive”.

In the case of CCCCC1=C(C)C(=O)c2ccccc2C1=O, the Activity [7] is reported as “Toxic”.

For CC1=C(CCCCCCCCCCO)C(=O)c2ccccc2C1=O, the Activity [15] was “inactive”.

For O=C1C=C(NCCCCO)C(=O)c2ccccc21, the Activity [7] was “Toxic”.

With O=C1C=C(NCCc2ccccc2)C(=O)c2ccccc21 the Activity [7] was “Toxic”.
